In brackets after ≈: the same amount, converted by molar mass. Activity calls are given as the source filed them. The rule behind the calls is not given here.
What was measured:
K562 [1] = test: Cytotoxicity against human K562 cells at 50 ug/ml after 48 hrs by MTS assay relative to control; assay type: functional
Procedure, shortened: (§1)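 Single-concentration screen at 50 μg/mL against T-47D and K562 cells, activity expressed relative to a vehicle control set at 100. Means ± SDs from triplicated experiments.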

T47D [2] = test: Cytotoxicity against human T47D cells at 50 ug/ml after 48 hrs by MTS assay relative to control; assay type: functional; procedure, shortened: as §1
[3] = Up-regulation of CLGN gene expression in human KYSE-150 cells at 8.5 ug/ml after 48 hrs; assay type: functional, cell-based
Procedure, shortened: (§2)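 KYSE150 esophageal cancer cells treated with 8.5 μg/mL for 48 h alongside a vehicle control. Total RNA extracted and gene expression change expressed as percent change in detection signal versus control.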

[4] = Down regulation of CCL5 gene expression in human KYSE-150 cells at 8.5 ug/ml after 48 hrs; assay type: functional, cell-based; procedure, shortened: as §2
[5] = Solubility of the compound in physiological saline; assay type: physicochemical; conditions: buffer
Mus musculus [6] = test: Toxicity in human Hep3B cells xenografted athymic nude mouse assessed as changes in histological appearance of vital organs at 10 mg/kg, ip qd for 8 days by ematoxylin and eosin staining; assay type: organism-based, Hep 3B2; design: dose 10 mg/kg, route intraperitoneal; conditions: in vivo, 192 h
Procedure, shortened: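 Human Hep3B hepatocellular carcinoma cells grown as subcutaneous xenografts in athymic nude mice, five per group, given daily intraperitoneal injection at 10 mg/kg/day alongside vehicle controls. After 8 days of treatment, vital organs were collected, stained with hematoxylin and eosin, and examined for tissue damage at the histological level.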

Mus musculus [7] = test: Toxicity in human Hep3B cells xenografted athymic nude mouse assessed as mortality at 10 mg/kg, ip qd for 8 days; assay type: organism-based, Hep 3B2; design: dose 10 mg/kg, route intraperitoneal; conditions: in vivo, 192 h
Procedure, shortened: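 Athymic nude mice bearing subcutaneous human Hep3B hepatocellular carcinoma xenografts, five per group, received 10 mg/kg/day intraperitoneally once daily, with a vehicle-treated control group. Deaths were recorded over the treatment period.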

T47D [8] = test: Inhibition of colony formation in human T47D cells at 50 ug/ml after 24 hrs by anchorage-dependent clonogenicity assay; assay type: functional, cell-based
Procedure, shortened: (§3)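 Anchorage-dependent clonogenicity assay on K562 and T47D cells. Treatment at 50 μg/mL for 24 h, then colony formation scored as percent inhibition versus vehicle control.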

K562 [9] = test: Inhibition of colony formation in human K562 cells at 50 ug/ml after 24 hrs by anchorage-dependent clonogenicity assay; assay type: functional, cell-based; procedure, shortened: as §3
Hs-578T [10] = test: Induction of morphological changes in human Hs578T cells at 50 ug/ml; assay type: functional, cell-based
MDA-MB-231 [11] = test: Induction of morphological changes in human MDA-MB-231 cells at 50 ug/ml; assay type: functional, cell-based
T47D [12] = test: Induction of morphological changes in human T47D cells at 50 ug/ml; assay type: functional, cell-based
T47D [13] = test: Ratio of CDDP IC50 to compound IC50 for human T47D cells; assay type: functional
K562 [14] = test: Cytotoxicity against human K562 cells after 48 hrs by MTS assay; assay type: functional
Procedure, shortened: (§4)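 MTS assay on cancer cell lines and nontumor NIH3T3 cells. MTS50 is the concentration giving 50% reduction of MTS signal versus control. Dose-response tests run in triplicate over three independent experiments, means ± SDs against vehicle control.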

T47D [15] = test: Cytotoxicity against human T47D cells after 48 hrs by MTS assay; assay type: functional; procedure, shortened: as §4
[16] = Cytotoxicity against mouse NIH/3T3 cells after 48 hrs by MTS assay; assay type: cell-based, NIH3T3; conditions: read-out: MTS50; procedure, shortened: as §4
[17] = Cytotoxicity against human Hep3B cells after 48 hrs by MTS assay; assay type: functional, Hep 3B2; procedure, shortened: as §4
SK-HEP1 = test: Cytotoxicity against human SKHEP1 cells after 48 hrs by MTS assay; assay type: functional; procedure, shortened: as §4
SAOS-2 = test: Cytotoxicity against human Saos2 cells after 48 hrs by MTS assay; assay type: functional; procedure, shortened: as §4
Hs-578T [18] = test: Cytotoxicity against human Hs578T cells after 48 hrs by MTS assay; assay type: functional; procedure, shortened: as §4
A549 = test: Cytotoxicity against human A549 cells after 48 hrs by MTS assay; assay type: functional; procedure, shortened: as §4
MDA-MB-231 [19] = test: Cytotoxicity against human MDA-MB-231 cells after 48 hrs by MTS assay; assay type: functional; procedure, shortened: as §4
Hep 3B2 = test: Antitumor activity against human Hep3B cells xenografted in athymic nude mouse assessed as disappearance of tumor at 10 mg/kg, ip qd for 8 days; assay type: functional, organism-based; design: dose 10 mg/kg; conditions: in the assay text read “for 9 days” for “for 8 days”
Procedure, shortened: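 Subcutaneous Hep3B hepatocellular carcinoma xenografts in athymic nude mice, five per group, vehicle control group. Dosing 10 mg/kg/day by daily intraperitoneal injection, 9 days. Tumor volume (mm3) followed, given as mean + SD, Student's t test. Vital organs examined by hematoxylin and eosin histology.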

Oc1cccc2cccnc12 [OXYQUINOLINE]
Activity (K562 [1]): 26.66%
Activity (T47D [2]): 52.6%

Cc1ccc2cccc(O)c2n1 [8-HYDROXY QUINALDINE]
Activity (K562 [1]): 34.46%
Activity (T47D [2]): 46.54%

Cc1ccc2cccc(OCCN3CCCCC3)c2n1
Activity (K562 [1]): 27.43%
Activity (T47D [2]): 69.2%

N#Cc1ccc2cccc(O)c2n1
Activity (K562 [1]): 23.08%
Activity (T47D [2]): 72.92%

COc1cccc2ccc(C)nc12
Activity (K562 [1]): 27.15%
Activity (T47D [2]): 37.92%

O=Cc1ccc2cccc(O)c2n1
Activity [3]: 65.4%
Activity [4]: 53.4%
solubility [5]: Insoluble
Activity (Mus musculus [6]): Non-toxic
Activity (Mus musculus [7]): Non-toxic
inhibition (T47D [8]): Dose-dependent effect
inhibition (K562 [9]): Dose-dependent effect
Activity (Hs-578T [10]): Active
Activity (MDA-MB-231 [11]): Active
Activity (T47D [12]): Active
Ratio IC50 (T47D [13]): 4
MTS50 (K562 [14]): 12.5 µg/mL
MTS50 (T47D [15]): 12.5 µg/mL
CC50 at 48 h [16]: 7 µg/mL (≈ 40.4 µM)
MTS50 [17]: 6.25 µg/mL
MTS50 (SK-HEP1): 12.5 µg/mL
MTS50 (SAOS-2): 12.5 µg/mL
MTS50 (Hs-578T [18]): 12.5 µg/mL
MTS50 (A549): >50 µg/mL
MTS50 (MDA-MB-231 [19]): 12.5 µg/mL
Activity (K562 [1]): 7%
Activity (T47D [2]): 8.37%
Activity (Hep 3B2): Active

CCOc1cccc2ccc(C)nc12
Activity (K562 [1]): 21.38%
Activity (T47D [2]): 63.43%

Source: ChEMBL document CHEMBL2321796, “Synthesis of 8-hydroxyquinoline derivatives as novel antitumor agents” (ACS Med Chem Lett, 2013)
